Data reported in ChEMBL document CHEMBL4308835, “Fluorine-Substituted Pyrrolo[2,3- d]Pyrimidine Analogues with Tumor Targeting via Cellular Uptake by Folate Receptor α and the Proton-Coupled Folate Transporter and Inhibition of de Novo Purine Nucleotide Biosynthesis” (J Med Chem, 2018).
Activity calls are given as the source filed them. No cut-off for these calls is given here.

What was measured:
IGROV-1 [1] = test: Antiproliferative activity against wild type human IGROV1 cells after 96 hrs by Cell-Titer Blue assay; format: functional, cell-based; settings: IGROV-1, 96 h
[2] = target: T1, Reduced folate transporter (Homo sapiens) (UniProt P41440); test: Inhibition of human RFC2 expressed in human HeLa R1-11 cells assessed as reduction in [3H]MTX uptake at pH 7.2 at 1 uM measured over 2 mins relative to control; format: cell-based
T1 sequence (whole entry): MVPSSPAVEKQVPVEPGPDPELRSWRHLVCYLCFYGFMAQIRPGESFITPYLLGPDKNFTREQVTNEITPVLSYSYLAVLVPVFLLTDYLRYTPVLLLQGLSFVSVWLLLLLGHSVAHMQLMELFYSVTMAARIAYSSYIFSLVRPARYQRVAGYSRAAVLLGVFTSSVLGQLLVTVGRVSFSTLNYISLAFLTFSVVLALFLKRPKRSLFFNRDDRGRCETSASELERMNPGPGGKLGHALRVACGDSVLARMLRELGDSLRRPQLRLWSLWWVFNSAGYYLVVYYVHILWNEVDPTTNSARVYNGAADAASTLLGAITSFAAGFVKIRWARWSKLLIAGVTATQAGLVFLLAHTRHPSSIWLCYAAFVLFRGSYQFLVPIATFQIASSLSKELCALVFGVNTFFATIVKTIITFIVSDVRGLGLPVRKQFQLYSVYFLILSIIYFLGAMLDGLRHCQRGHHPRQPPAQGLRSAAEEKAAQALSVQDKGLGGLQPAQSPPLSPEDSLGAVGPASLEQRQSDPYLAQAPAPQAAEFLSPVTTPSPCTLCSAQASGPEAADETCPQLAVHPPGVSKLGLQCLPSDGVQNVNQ

IGROV-1 [3] = test: Antiproliferative activity against FRalpha […] human IGROV1 KD4 cells after 96 hrs by Cell-Titer Blue assay; format: functional, cell-based; settings: IGROV-1, 96 h
A2780 = test: Antiproliferative activity against human A2780 cells after 96 hrs by Cell-Titer Blue assay; format: functional, cell-based; settings: A2780, 96 h
IGROV-1 [4] = test: Antiproliferative activity against FRalpha […] human IGROV1 KD10 cells after 96 hrs by Cell-Titer Blue assay; format: functional, cell-based; settings: IGROV-1, 96 h
IGROV-1 [5] = test: Anticlonogenic activity against human IGROV1 cells incubated for 24 hrs followed by compound wash out and measured after 10 days by methylene blue staining-based assay; format: functional, cell-based
Summary of the method: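 IGROV1 cells plated in folate-free RPMI 1640 (pH 7.2), 10% dialyzed FBS, 25 nM LCV. After 24 h adherence, exposed to drug (0–20 μM) for 24 h at pH 6.8 (25 mM PIPES/25 mM HEPES). Washed, then grown drug-free at pH 7.2 (100 mM HEPES) with 25 nM LCV for up to 10 days at 37 °C. Colonies stained with methylene blue and counted electronically. Values normalized to vehicle controls. Triplicate experiments.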

IGROV-1 [6] = test: Antiproliferative activity against human IGROV1 cells harboring non targeted control shRNA sequence after 96 hrs by Cell-Titer Blue assay; format: functional, cell-based; settings: IGROV-1, 96 h
[7] = target: T1, Reduced folate transporter (Homo sapiens); test: Inhibition of human RFC2 expressed in human HeLa R1-11 cells assessed as reduction in [3H]MTX uptake at pH 7.2 at 10 uM measured over 2 mins relative to control; format: cell-based
[8] = target: T2, Proton-coupled folate transporter (Homo sapiens) (UniProt Q96NT5); test: Inhibition of human PCFT expressed in Chinese hamster R2/PCFT4 cells assessed as reduction in [3H]MTX uptake at pH 5.5 at 1 to 10 uM measured over 2 mins; format: cell-based
T2 sequence (whole entry): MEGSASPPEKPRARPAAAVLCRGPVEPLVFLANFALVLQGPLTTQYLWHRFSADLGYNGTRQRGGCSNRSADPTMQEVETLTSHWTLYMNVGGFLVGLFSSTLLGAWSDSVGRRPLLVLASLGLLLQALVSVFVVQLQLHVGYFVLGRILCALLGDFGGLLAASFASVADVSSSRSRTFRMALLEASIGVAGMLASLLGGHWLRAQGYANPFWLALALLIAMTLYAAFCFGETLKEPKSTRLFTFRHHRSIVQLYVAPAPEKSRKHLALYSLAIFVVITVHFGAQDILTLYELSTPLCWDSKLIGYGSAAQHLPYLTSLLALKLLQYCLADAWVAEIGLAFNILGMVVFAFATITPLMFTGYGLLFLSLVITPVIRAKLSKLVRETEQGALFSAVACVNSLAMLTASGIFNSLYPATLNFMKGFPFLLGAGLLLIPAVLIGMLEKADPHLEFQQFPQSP

[9] = target: T2, Proton-coupled folate transporter (Homo sapiens); test: Inhibition of human PCFT expressed in Chinese hamster R2/PCFT4 cells assessed as reduction in [3H]MTX uptake at pH 5.5 at 10 uM measured over 2 mins relative to control; format: cell-based
[10] = target: T2, Proton-coupled folate transporter (Homo sapiens); test: Inhibition of human PCFT expressed in Chinese hamster R2/PCFT4 cells assessed as reduction in [3H]MTX uptake at pH 5.5 at 1 uM measured over 2 mins relative to control; format: cell-based
[11] = target: T3, Proton-coupled folate transporter (Homo sapiens, UniProt Q96NT5); test: Inhibition of human PCFT expressed in Chinese hamster R2/PCFT4 cells assessed as reduction in [3H]MTX uptake at pH 5.5 measured over 2 mins by Dixon plot analysis; format: cell-based
T3 sequence (Q96NT5 whole entry): T2 sequence (whole entry)
Summary of the method: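 Competitor concentrations ranged from 0.05 to 0.5 μM. Ki was obtained by Dixon plot. Mean ± SE of four independent experiments.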

IGROV-1 [12] = test: Antiproliferative activity against human IGROV1 cells at 1 to 1000 nM in presence of 10 uM thymidine after 96 hrs by Cell-Titer Blue assay; format: functional, cell-based
Summary of the method: (§1)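 IGROV1 cells, 2000/well, in folate-free RPMI 1640 with 10% dialyzed FBS, L-glutamine, 25 nM LCV. A range of drug concentrations was given with thymidine (10 μM), adenosine (60 μM) or AICA (320 μM) added. After 96 h, proliferation was measured by Cell-Titer Blue fluorescence. At least triplicate experiments.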

IGROV-1 [13] = test: Antiproliferative activity against human IGROV1 cells at 1 to 1000 nM in presence of 320 uM AICA after 96 hrs by Cell-Titer Blue assay; format: functional, cell-based; summary of the method: as §1
IGROV-1 [14] = test: Antiproliferative activity against human IGROV1 cells at 1 to 1000 nM in presence of 60 uM adenosine after 96 hrs by Cell-Titer Blue assay; format: functional, cell-based; summary of the method: as §1
[15] = Antiproliferative activity in Chinese hamster R2 cells deficient in RFC, PCFT, and FRalpha assessed as reduction in cell growth after 96 hrs by Cell-Titer Blue assay; format: cell-based; settings: Cricetulus griseus, R2, 96 h
[16] = target: Folate receptor alpha (Homo sapiens) (UniProt P15328); test: Displacement of [3H]folic acid from human FRalpha expressed in Chinese hamster RT16 cells at 10 to 1000 nM after 15 mins; format: cell-based
Folate receptor alpha (Homo sapiens), sequence (P15328 25-234 limits assumed): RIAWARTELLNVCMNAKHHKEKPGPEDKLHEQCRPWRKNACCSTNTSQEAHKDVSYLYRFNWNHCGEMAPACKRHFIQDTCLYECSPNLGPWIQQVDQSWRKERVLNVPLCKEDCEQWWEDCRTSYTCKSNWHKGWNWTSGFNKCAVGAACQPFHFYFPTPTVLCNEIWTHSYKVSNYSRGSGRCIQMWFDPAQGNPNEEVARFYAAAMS
Summary of the method: (§2)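 RT16 (FRα) or D4 (FRβ) CHO cells at ~80% confluence were washed with PBS at 4 °C, then with pH 3.5 acetate buffer to strip bound folate, then HEPES-buffered saline pH 7.4. Cells were incubated with 50 nM [³H]folic acid plus competitor (10–1000 nM) for 15 min at 4 °C, washed, and solubilized in NaOH. Bound radioactivity was normalized to protein.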

[17] = target: Folate receptor beta (Homo sapiens) (UniProt P14207); test: Displacement of [3H]folic acid from human FRbeta expressed in Chinese hamster D4 cells at 10 to 1000 nM after 15 mins; format: cell-based; summary of the method: as §2
Folate receptor beta (Homo sapiens), sequence (P14207 17-230 limits assumed): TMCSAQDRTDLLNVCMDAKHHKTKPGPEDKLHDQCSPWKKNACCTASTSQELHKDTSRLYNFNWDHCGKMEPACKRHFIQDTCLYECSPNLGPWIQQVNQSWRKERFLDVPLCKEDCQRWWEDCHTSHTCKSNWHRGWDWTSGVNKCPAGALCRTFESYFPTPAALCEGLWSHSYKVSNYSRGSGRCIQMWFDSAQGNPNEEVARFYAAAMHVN

[18] = target: T4, Trifunctional purine biosynthetic protein adenosine-3 (Homo sapiens, UniProt P22102); test: Inhibition of GARFTase in human IGROV1 cells assessed as decrease in incorporation of [14C(U)glycine into [14C]formyl GAR formation after 24 hrs; format: cell-based
T4 sequence (P22102 whole entry): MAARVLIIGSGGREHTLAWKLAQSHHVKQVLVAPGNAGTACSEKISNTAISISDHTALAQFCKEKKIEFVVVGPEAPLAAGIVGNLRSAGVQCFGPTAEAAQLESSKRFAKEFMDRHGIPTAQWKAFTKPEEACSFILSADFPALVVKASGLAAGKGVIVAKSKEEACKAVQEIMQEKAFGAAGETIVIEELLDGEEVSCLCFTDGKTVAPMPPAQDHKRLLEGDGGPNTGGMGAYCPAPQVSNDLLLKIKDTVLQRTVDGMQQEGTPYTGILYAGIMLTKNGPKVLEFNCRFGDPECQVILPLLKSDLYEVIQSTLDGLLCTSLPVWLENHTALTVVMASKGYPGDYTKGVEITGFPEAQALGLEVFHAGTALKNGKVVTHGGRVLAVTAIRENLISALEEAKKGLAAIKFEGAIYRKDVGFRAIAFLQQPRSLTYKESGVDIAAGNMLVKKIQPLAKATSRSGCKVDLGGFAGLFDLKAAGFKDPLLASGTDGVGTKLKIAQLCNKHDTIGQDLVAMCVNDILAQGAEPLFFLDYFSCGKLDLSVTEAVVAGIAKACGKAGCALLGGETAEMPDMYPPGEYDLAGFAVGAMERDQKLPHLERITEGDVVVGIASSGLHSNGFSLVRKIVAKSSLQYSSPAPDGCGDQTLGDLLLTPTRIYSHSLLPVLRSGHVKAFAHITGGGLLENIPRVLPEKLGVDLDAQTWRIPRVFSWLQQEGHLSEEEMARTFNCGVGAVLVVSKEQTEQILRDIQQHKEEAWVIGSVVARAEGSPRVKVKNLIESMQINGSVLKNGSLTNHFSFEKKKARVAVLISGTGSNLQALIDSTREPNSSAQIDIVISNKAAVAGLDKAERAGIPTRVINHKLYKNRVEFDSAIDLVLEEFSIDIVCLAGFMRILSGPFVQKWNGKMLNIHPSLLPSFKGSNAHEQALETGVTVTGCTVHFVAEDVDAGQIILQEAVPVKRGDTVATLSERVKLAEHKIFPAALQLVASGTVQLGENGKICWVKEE

[19] = target: T1, Reduced folate transporter (Homo sapiens); test: Inhibition of human RFC2 expressed in human HeLa R1-11 cells assessed as reduction in [3H]MTX uptake at pH 7.2 at 10 uM measured over 2 mins relative to control

Compound | IC50 (IGROV-1 [1]) [µM] | inhibition [2] | IC50 (IGROV-1 [3]) [µM] | IC50 (A2780) [µM] | IC50 (IGROV-1 [4]) [µM] | IC50 (IGROV-1 [5]) [µM] | IC50 (IGROV-1 [6]) [µM] | inhibition [7] | inhibition [8] | inhibition [9] | inhibition [10] | Ki [11] [µM] | Activity (IGROV-1 [12]) | Activity (IGROV-1 [13]) | Activity (IGROV-1 [14]) | IC50 [15] [µM] | inhibition [16] | inhibition [17] | IC50 [18] [µM] | inhibition [19] [%]
Nc1nc2[nH]cc(CCc3ccc(C(=O)N[C@@H](CCC(=O)O)C(=O)O)cc3)c2c(=O)[nH]1 [PEMETREXED] | 0.104 | inactive | 0.0466 | 0.0394 | 0.0222 | > 20 | 0.071 | inactive |  |  |  |  |  |  |  |  |  |  |  | 
Nc1nc2[nH]c(CCCCc3ccc(C(=O)N[C@@H](CCC(=O)O)C(=O)O)cc3)cc2c(=O)[nH]1 |  | inactive |  | 0.0142 | > 1 |  |  | inactive |  |  |  |  |  |  |  |  |  |  |  | 
Nc1nc(N)c2nc(CNc3ccc(C(=O)N[C@@H](CCCNC(=O)c4ccccc4C(=O)O)C(=O)O)cc3)cnc2n1 |  | inactive |  |  |  |  |  | inactive | Active | Active | Active |  |  |  |  |  |  |  |  | 
Nc1nc2[nH]c(CCCc3ccc(C(=O)N[C@@H](CCC(=O)O)C(=O)O)cc3)cc2c(=O)[nH]1 |  | inactive |  | 0.00272 |  |  |  | inactive | Active | Active | Active | 0.63 | Active | inactive | inactive | > 1 |  |  |  | 
Nc1nc2[nH]c(CCCCc3ccc(C(=O)N[C@@H](CCC(=O)O)C(=O)O)nc3)cc2c(=O)[nH]1 | 0.00187 | inactive | 0.0641 | 0.00542 | 0.0305 |  | 0.00155 | inactive | Active | Active | Active | 0.24 |  |  |  |  | Active |  |  | 
Nc1nc2[nH]c(CCCCc3csc(C(=O)N[C@@H](CCC(=O)O)C(=O)O)c3)cc2c(=O)[nH]1 | 0.0543 | inactive | > 1 | 0.0288 | > 1 |  | 0.0407 | inactive | Active | Active | Active | 0.36 |  |  |  | > 1 | Active | Active |  | 
Nc1nc2[nH]c(CCCCc3ccc(C(=O)N[C@@H](CCC(=O)O)C(=O)O)c(F)c3)cc2c(=O)[nH]1 |  | inactive |  |  |  |  |  | inactive |  | 90 to 95% | 60 to 85% |  | Active | inactive | inactive |  | Active |  |  | 
Nc1nc2[nH]c(CCCc3csc(C(=O)N[C@@H](CCC(=O)O)C(=O)O)c3F)cc2c(=O)[nH]1 | 0.00692 |  | 0.0856 | 0.0076 | 0.0422 |  | 0.00561 | < 30% | Active | 90 to 95% | 60 to 85% | 0.07 |  |  |  | 0.0205 | Active | Active | 0.0012 | < 30
Nc1nc2[nH]c(CCCCc3cnc(C(=O)N[C@@H](CCC(=O)O)C(=O)O)c(F)c3)cc2c(=O)[nH]1 |  | inactive | > 1 |  | > 1 |  |  | inactive |  | 90 to 95% | 60 to 85% |  | Active | inactive | inactive | > 1 | Active |  | 0.002 | 
